Experimental findings from ChEMBL document CHEMBL1833799, “Glionitrin B, a cancer invasion inhibitory diketopiperazine produced by microbial coculture” (2011) are described below.

Usually inhibition stands for the drop in the measured response relative to a control, in per cent. Read a low inhibition as little suppression.

In assay [1] the test system is DU-145. Put plainly: Antiinvasive activity against human DU145 cells at 0.2 uM after 24 hrs by cell invasion assay. Format: functional, cell-based. The method, boiled down:
(§1)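 DU145 prostate cancer cells grown at 37 °C, humidified 5% CO2, in medium with serum, 100 units/mL penicillin and 100 μg/mL streptomycin. Cells exposed to compound for 24 h, then in vitro invasiveness measured with a commercial cell invasion assay kit per the maker's protocol. Inhibition expressed relative to an untreated group.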

In assay [2] the test system is DU-145. Put plainly: Cytotoxicity against human DU145 cells at 2.5 to 80 uM after 24 hrs by cell counting kit analysis. Format: functional, cell-based. The essentials:
(§2)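 DU145 cells cultured at 37 °C in humidified 5% CO2 with serum and penicillin/streptomycin. Cells treated with a range of compound concentrations for 24 h, then viability read with Cell Counting Kit-8 per the manufacturer. Viability expressed relative to an untreated group. Paclitaxel (0.1 μM) served as positive control.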

In assay [3] the test system is DU-145. The assay can be described thus: Cytotoxicity against human DU145 cells at 0.25 to 8 uM after 24 hrs by cell counting kit analysis. Format: functional, cell-based. The method, boiled down:
as §2
Background: Formazan colour is commonly taken as a measure of viable cells.

The test system of assay [4] is DU-145. The assay can be described thus: Antiinvasive activity against human DU145 cells at 15 to 60 uM after 24 hrs by cell invasion assay. Format: functional, cell-based. The essentials:
as §1

The test system of assay [5] is DU-145. Put plainly: Inhibition of human DU145 cells invasion at 60 uM after 24 hrs by cell invasion assay. The format is functional. To be noted: DU-145, 24 h. The method, boiled down:
as §1

Assay [6] has as its system DU-145. The assay can be described thus: Decrease in MMP9 mRNA level in human DU145 cell by RT-PCR analysis. The format is functional, cell-based. The essentials:
(§3)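 DU145 cells were exposed to compounds for 18 h. Total RNA was isolated by spin column and reverse-transcribed to cDNA. PCR used 100 ng cDNA aliquots: 94 °C for 5 min, then 32 cycles of 94 °C for 30 s, 58 °C for 30 s and 72 °C for 1 min. Products were assessed for MMP-2 and MMP-9 transcript levels.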

Assay [7] concerns DU-145. The assay can be described thus: Antiinvasive activity against human DU145 cells after 24 hrs by cell invasion assay. Format: functional, cell-based. The method, boiled down:
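DU145 cells grown with serum, 100 units/mL penicillin and 100 μg/mL streptomycin at 37 °C in humidified 5% CO2. Cells were exposed to test compounds at the indicated concentrations for 24 h. In vitro invasiveness was then measured with a commercial cell invasion kit per the manufacturer's protocol and expressed as inhibition relative to an untreated group.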

Assay [8] concerns DU-145. The assay can be described thus: Decrease in MMP2 mRNA level in human DU145 cell by RT-PCR analysis. Format: functional, cell-based. The method, boiled down: as §3
The test system of assay [9] is DU-145. The assay can be described thus: Cytotoxicity against human DU145 cells at 0.1 uM after 24 hrs by cell counting kit analysis. The format is functional. The essentials:
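DU145 cells were cultured in serum-supplemented medium with penicillin/streptomycin at 37 °C in 5% CO2. They were exposed to a range of compound concentrations for 24 h. Viability was read with the CCK-8 kit per the manufacturer's instructions and expressed as a percentage of an untreated group. Paclitaxel at 0.1 μM served as the positive control.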

Each structure is given as a SMILES string. Active and inactive are the calls of the source. No cut-off for these calls is given here.

On to `CN1C(=O)[C@@]23Cc4ccc([N+](=O)[O-])cc4N2C(=O)[C@@]1(CO)SS3`, for which the result with DU-145 [1] was inactive. Also, the outcome in the assay on DU-145 [2] and in the assay on DU-145 [3] was Active.

As for `CN1C(=O)[C@]23CC4=CC=C[C@H](O)[C@H]4N2C(=O)[C@@]1(CO)SS3`, the result in the assay on DU-145 [1] was inactive. Besides, the result in the assay on DU-145 [2] and in the assay on DU-145 [3] was Active.

With `CS[C@]1(CO)C(=O)N2[C@H]3C(=CC=C[C@@H]3O)C[C@@]2(SC)C(=O)N1C` [BIS(DETHIO)BIS(METHYLTHIO)GLIOTOXIN], the result in the assay on DU-145 [4] and in the assay on DU-145 [2] was inactive. Further, in the assay on DU-145 [5], the inhibition at 60 µM is 22%.

As to `CS[C@@]1(CO)C(=O)N2c3cc([N+](=O)[O-])ccc3C[C@]2(SC)C(=O)N1C` [GLIONITRIN B], the Activity result in the assay on DU-145 [6], with DU-145 [7] and in the assay with DU-145 [8] was “Dose-dependent effect” each time. Besides, the result in the assay with DU-145 [2] was inactive. 60 µM produced 46% inhibition in the assay with DU-145 [5].

In the case of `CC(=O)O[C@H]1C(=O)[C@@]2(C)[C@H]([C@H](OC(=O)c3ccccc3)[C@]3(O)C[C@H](OC(=O)[C@H](O)[C@@H](NC(=O)c4ccccc4)c4ccccc4)C(C)=C1C3(C)C)[C@]1(OC(C)=O)CO[C@@H]1C[C@@H]2O` [PACLITAXEL], in the assay with DU-145 [9], the Activity amounted to 18.9%.
